Laboratory results: article PMC3674249 (Nature Communications, 2013)
Entries after “also recorded” stand apart in the source; their conditions may differ.

Legend:
[1] = molecular target: T1, ChEH (Homo sapiens, UniProt Q15125+Q9UBM7); test: ChEH activity in whole MCF-7 cells; assay type: cell-based; conditions: for IC50 of ChEH inhibition, fold higher than DDA / ChEH inhibition (in words): MCF-7 cells
Method in brief: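 Whole MCF-7 cells were grown in RPMI with 5% FBS. Conversion to [14C]-CT was resolved by TLC and quantified by densitometry. IC50 came from dose–response curves, as mean±s.e.m. of three independent experiments.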

[2] = system: ChEH; conditions: microsomes from rat liver; cited from earlier work
[3] = molecular target: T1, ChEH; test: ChEH activity in human melanoma SK-Mel-28 cells; assay type: cell-based
[4] = molecular target: T2, ChEH (Mus musculus, UniProt O88455+P70245); test: ChEH activity in murine mammary TSA cells; assay type: cell-based
T2 sequence (P70245 1-230): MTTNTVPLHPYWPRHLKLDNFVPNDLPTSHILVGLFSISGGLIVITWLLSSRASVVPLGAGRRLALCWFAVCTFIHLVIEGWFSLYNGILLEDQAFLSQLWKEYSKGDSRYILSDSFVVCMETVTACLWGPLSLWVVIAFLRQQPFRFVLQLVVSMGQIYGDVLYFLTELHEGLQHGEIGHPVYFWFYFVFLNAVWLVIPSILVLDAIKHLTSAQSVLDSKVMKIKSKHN
T2 sequence (O88455 1-471): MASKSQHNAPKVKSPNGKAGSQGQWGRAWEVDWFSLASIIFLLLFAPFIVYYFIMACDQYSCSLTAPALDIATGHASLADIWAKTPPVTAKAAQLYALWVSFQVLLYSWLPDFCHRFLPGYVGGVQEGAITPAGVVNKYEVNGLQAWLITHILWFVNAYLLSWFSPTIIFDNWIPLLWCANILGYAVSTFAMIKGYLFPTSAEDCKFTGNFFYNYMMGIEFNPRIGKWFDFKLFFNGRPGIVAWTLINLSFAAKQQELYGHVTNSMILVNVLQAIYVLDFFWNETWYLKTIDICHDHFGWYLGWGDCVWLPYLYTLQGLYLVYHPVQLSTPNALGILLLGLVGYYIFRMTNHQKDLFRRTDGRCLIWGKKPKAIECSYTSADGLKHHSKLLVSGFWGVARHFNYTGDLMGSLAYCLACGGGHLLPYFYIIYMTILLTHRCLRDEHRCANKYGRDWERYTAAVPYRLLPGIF

[5] = molecular target: T2, ChEH; test: ChEH activity in murine melanoma B16F10 cells; assay type: cell-based
[6] = system: B16F10 melanoma tumours; test: B16F10 melanoma tumours implanted s.c. into immunocompetent mice; assay type: in vivo, mouse
Method in brief: (§1)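 Female mice, 6–8 weeks old, held specific-pathogen-free after 2 weeks quarantine. Strains were C57BL/6 for B16F10 and BALB/c for TS/A. 35,000 exponentially growing cells in 150 μl PBS were implanted s.c. into the flank. Dosing was s.c. every 5 days from implantation day, with a s.c. vehicle control (n=10 per group). Survival was by Kaplan–Meier with log-rank test.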

[7] = molecular target: T3, Human sEH (Homo sapiens, UniProt P34913); test: sEH activity assay; assay type: biochemical
T3 sequence (P34913 1-555): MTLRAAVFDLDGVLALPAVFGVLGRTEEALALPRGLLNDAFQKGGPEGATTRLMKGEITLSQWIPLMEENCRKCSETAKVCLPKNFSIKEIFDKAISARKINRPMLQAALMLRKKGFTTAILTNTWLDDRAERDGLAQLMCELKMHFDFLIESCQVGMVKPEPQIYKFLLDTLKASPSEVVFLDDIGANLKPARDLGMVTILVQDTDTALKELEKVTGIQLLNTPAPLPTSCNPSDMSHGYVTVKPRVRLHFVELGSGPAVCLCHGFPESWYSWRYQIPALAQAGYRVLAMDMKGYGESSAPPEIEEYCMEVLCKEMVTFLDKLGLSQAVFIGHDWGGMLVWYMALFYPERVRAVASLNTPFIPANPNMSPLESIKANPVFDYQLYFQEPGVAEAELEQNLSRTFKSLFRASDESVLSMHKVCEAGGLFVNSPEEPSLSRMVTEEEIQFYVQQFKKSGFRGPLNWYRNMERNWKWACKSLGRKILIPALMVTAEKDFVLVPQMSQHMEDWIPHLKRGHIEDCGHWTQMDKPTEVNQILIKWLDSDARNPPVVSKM

[8] = system: TS/A mammary tumours; test: TS/A mammary tumours implanted s.c. into immunocompetent mice; assay type: in vivo, mouse
Method in brief: as §1

[9] = system: B16F10 cells; test: B16F10 cell differentiation in vitro; assay type: cell-based, mouse; conditions: 24 h
[10] = molecular target: T4, rat mEH (Rattus norvegicus, UniProt P07687); test: mEH activity assay; assay type: biochemical
T4 sequence (P07687 1-455): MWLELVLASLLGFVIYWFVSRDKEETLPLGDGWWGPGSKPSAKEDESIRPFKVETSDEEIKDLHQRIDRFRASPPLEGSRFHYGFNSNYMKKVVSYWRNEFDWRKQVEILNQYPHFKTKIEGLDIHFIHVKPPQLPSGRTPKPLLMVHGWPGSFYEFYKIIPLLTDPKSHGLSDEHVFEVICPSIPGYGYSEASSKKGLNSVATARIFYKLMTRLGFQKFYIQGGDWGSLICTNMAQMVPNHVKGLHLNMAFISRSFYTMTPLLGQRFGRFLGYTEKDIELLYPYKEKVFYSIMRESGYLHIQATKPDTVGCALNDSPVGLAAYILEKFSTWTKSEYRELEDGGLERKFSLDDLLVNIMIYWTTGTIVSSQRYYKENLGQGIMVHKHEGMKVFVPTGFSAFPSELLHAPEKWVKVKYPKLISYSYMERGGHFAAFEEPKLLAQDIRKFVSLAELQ

[11] = molecular target: T1, ChEH; test: Modality of ChEH inhibition in MCF-7 cell extracts; assay type: biochemical; conditions: MCF-7 cell extracts, 0.5, 1 and 5 μM DDA; Km increased, Vmax unchanged
[12] = system: TS/A cells; test: TS/A cell differentiation in vitro; assay type: cell-based, mouse; conditions: 24 h
[13] = system: ER; test: ER-dependent transcriptional activity; assay type: cell-based, human; conditions: MELN cells; for inhibition of luciferase stimulation by E2 (ER antagonism): with 10 nM E2, Tam 1 μM
[14] = system: mouse brain homogenate; test: DDA neosynthesis assay; assay type: biochemical; conditions: 2 μM [14C]-5,6α-EC, His 0.5–200 μM, 37 °C, 10 min
[15] = B16F10, treated every 5 days from day of implantation, DDA 0.37 μg kg−1 s.c.
[16] = TS/A tumours, DDA 3.7 μg kg−1, 30 days

T1 sequence (Q15125 whole entry): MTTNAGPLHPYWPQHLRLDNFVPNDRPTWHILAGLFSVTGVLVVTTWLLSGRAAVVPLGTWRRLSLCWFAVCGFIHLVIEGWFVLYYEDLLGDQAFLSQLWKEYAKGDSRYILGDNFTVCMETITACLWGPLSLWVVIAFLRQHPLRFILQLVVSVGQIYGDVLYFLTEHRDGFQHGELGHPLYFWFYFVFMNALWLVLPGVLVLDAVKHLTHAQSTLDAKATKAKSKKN
T1 sequence (Q9UBM7 whole entry): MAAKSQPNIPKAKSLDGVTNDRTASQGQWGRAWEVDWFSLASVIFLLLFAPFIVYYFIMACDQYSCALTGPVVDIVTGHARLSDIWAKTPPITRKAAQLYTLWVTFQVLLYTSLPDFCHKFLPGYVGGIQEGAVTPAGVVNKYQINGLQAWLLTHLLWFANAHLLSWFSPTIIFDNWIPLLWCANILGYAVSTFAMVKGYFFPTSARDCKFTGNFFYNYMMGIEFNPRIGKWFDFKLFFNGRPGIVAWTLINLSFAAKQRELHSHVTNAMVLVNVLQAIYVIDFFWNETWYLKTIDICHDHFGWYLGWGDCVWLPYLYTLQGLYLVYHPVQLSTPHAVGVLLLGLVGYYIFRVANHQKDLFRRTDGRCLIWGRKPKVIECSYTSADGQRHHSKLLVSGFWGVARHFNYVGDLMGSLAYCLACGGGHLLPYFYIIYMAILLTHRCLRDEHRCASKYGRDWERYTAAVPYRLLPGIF

For CC(C)CCC[C@@H](C)[C@H]1CC[C@H]2[C@@H]3C(=O)C=C4C[C@@H](O)CC[C@]4(C)[C@H]3CC[C@]12C [7-ketocholesterol], the IC50 [1] is given as 5.09 ± 1.4 µM, the “IC50 of ChEH inhibition, fold higher than DDA” value [1] is given as 42 fold and the “ChEH inhibition (in words)” value [2] is given as “inhibited ChEH in microsomes from rat liver”.
For CC(C)CCC[C@@H](C)[C@H]1CC[C@H]2[C@@H]3[C@H](O)C=C4C[C@@H](O)CC[C@]4(C)[C@H]3CC[C@]12C [Compound 7α-OHCh, 7α-hydroxycholesterol], the IC50 [1] is given as 12 ± 2.9 µM, the “IC50 of ChEH inhibition, fold higher than DDA” value [1] is given as 100 fold and the “ChEH inhibition (in words)” value [2] is given as “inhibited ChEH in microsomes from rat liver”.
In the case of C[C@H](CCCC(C)(C)O)[C@H]1CC[C@H]2[C@@H]3CC=C4C[C@@H](O)CC[C@]4(C)[C@H]3CC[C@]12C [Compound 25-OHCh], the “ChEH inhibition (in words)” value [1] is listed as “unable to inhibit ChEH” and the “ChEH inhibition (in words)” value [2] is listed as “did not inhibit ChEH”.
In the case of CC(C)CCC[C@@H](C)[C@H]1CC[C@H]2[C@@H]3C[C@@H](n4cncc4CCN)[C@@]4(O)C[C@@H](O)CC[C@]4(C)[C@H]3CC[C@]12C [Compound C17, 5α-hydroxy-6β-[5-(2-amino-ethyl)-imidazol-1-yl]-cholestan-3β-ol], the “ChEH inhibition (in words)” value ([3]; SK-Mel-28 cells) is reported as “inactive against ChEH”, the “ChEH inhibition (in words)” value ([4]; TSA cells) is reported as “inactive against ChEH” and the “ChEH inhibition (in words)” value [1] is reported as “did not inhibit ChEH activity”. For the same compound, the “ChEH inhibition (in words)” value ([5]; B16F10 cells) was “inactive against ChEH”.
For CC(C)CCC[C@@H](C)[C@H]1CC[C@H]2[C@@H]3C[C@@H](NCCc4c[nH]cn4)[C@@]4(O)C[C@@H](O)CC[C@]4(C)[C@H]3CC[C@]12C [DDA, 5α-Hydroxy-6β-[2-(1H-imidazol-4-yl)-ethylamino]-cholestan-3β-ol], the “survivors at day 50” value [6, 15] was 40%, the “tumour growth vs control” value [6, 15] was “significantly inhibited tumour growth” and the “melanin production in tumour sections (Masson–Fontana)” value ([6]; B16F10 tumours, DDA 3.7 μg kg−1, 23 days) was “increased production of melanin”. For the same compound, the “intra-tumour immune cell infiltration (CD3, CD11c)” value ([6]; B16F10 tumours, DDA 3.7 μg/kg, 23 days) was “increased infiltration of CD3^+ T lymphocytes and CD11c^+ dendritic cells”, the IC50 [3] was 0.072 ± 0.015 µM and the “sEH inhibition (in words)” value [7] was “did not inhibit these enzymes; also recorded: not an inhibitor”. The “MFGE8/lactadherin expression in tumour sections (immunohistochemistry)” value [8, 16] was “increased expression of milk fat globule (MFGE8)/lactadherin”, the “neutral lipid droplets in tumour sections (ORO)” value [8, 16] was “increased accumulation of neutral lipid droplets” and the “intra-tumour immune cell infiltration (CD3, CD11c)” value ([8]; TS/A tumours, DDA 3.7 μg/kg, 30 days) was “increased infiltration of CD3^+ T lymphocytes and CD11c^+ dendritic cells”. The “animal survival at day 50” value ([8]; TS/A, treated every 5 days from day of implantation, DDA 0.37 μg kg−1 s.c.) was 60%, the IC50 [4] was 0.284 ± 0.07 µM and the IC50 [1] was 0.12 ± 0.02 µM. For the same compound, the melanin content [9] was “increased in a concentration-dependent manner up to 2.5 μM DDA”, the tyrosinase activity [9] was “increased activity of tyrosinase” and the “mEH inhibition (in words)” value [10] was “did not inhibit these enzymes; also recorded: not an inhibitor”. The “modality of ChEH inhibition” value [11] was “competitive”, the “increase in ORO staining of neutral lipid droplets vs vehicle” value ([12]; 1 μM DDA) was 2.4 fold and the “increase in intracellular triglycerides vs vehicle” value ([12]; 1 μM DDA) was 7 fold. For the same compound, the “MFGE8/lactadherin (immunostaining, flow cytometry)” value ([12]; 2.5 μM DDA) was “increased”, the “increase in ORO staining of neutral lipid droplets vs vehicle” value ([12]; 2.5 μM DDA) was 3 fold and the “increase in intracellular triglycerides vs vehicle” value ([12]; 2.5 μM DDA) was 9 fold. The IC50 [5] was 0.252 ± 0.081 µM, the “stimulation of luciferase expression (ER agonism)” value ([13]; increasing concentrations, without E2) was “did not stimulate the expression of luciferase” and the “inhibition of luciferase stimulation by E2 (ER antagonism)” value [13] was “did not inhibit luciferase stimulation by 17β-estradiol”.
With NCCc1c[nH]cn1 [His, histamine] the “apparent Vmax of DDA formation” value [14] was 0.12±0.04 pmol per mg protein per min.
In the case of CC/C(=C(\c1ccccc1)c1ccc(OCCN(C)C)cc1)c1ccccc1 [Tam, Tamoxifen, reference compound], the “inhibition of luciferase stimulation by E2 (ER antagonism)” value [13] is reported as “completely inhibited luciferase expression”.
